The list is not random: actives were taken first. Their share in the collection is about 3.5%.
MrgX1 ag = agonists of human MrgX1 receptor, primary screen, HEK293 cells, Fluo-4 calcium flux; B-score at 10 µM; Fluo-4 calcium fluorescence, agonist mode; hits give high values; actives 0.44% (n = 310,000); Mas-related G-protein coupled receptor member X1 (Homo sapiens), Q96LB2;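 active means calcium response B-score plate-corrected fluorescence ratio at least 3 library SD, with starting fluorescence B-score inside 5 SD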
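Test system: HEK293 cells stably expressing human MrgX1 receptor; Input: fifteen thousand cells per well; Dosing: compound delivered in addition one of three; Schedule: overnight seeding, then 1 h dark dye loading; Technique: Fluo-4 NW calcium fluorescence; Measure: B-scored fluorescence response ratio; Controls: positive and negative controls per plate.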
MrgX1 PAM = positive allosteric modulators of MrgX1, primary screen, HEK293 cells, Fluo-4 calcium flux; Mas-related G-protein coupled receptor member X1 (Homo sapiens), Q96LB2; FDSS; hits give high values; B-score at 10 µM; actives 0.63% (n = 310,000); AID 588675, 2011;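 active means plate-corrected calcium response at least 3 library SD above typical, normal starting fluorescence, not activating the receptor alone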;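 further: compound read alongside a low EC10 to EC30 dose of BAM8-22 agonist; peak minus trough fluorescence over baseline measured at the second addition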
MrgX1 antag = antagonists of human MrgX1 receptor, primary screen, HEK293 cells, Fluo-4 calcium flux. Mas-related G-protein coupled receptor member X1 (Homo sapiens), Q96LB2. BAM8-22 antagonism; hits give low values. B-score at 10 µM. actives 1.3% (n = 310,000). AID 588676, 2011;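 active means calcium-response B-score plate-corrected more than 3 library SD below zero, starting fluorescence within 5 deviations, no agonist response on first addition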;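 further: peak minus trough fluorescence over baseline after final BAM8-22 challenge near maximal dose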
RGS4 pot = RGS4 potentiators or activators, primary screen, cell-based, HEK293 M3R inducible RGS4, calcium flux; actives 0.92% (n = 310,000); B-score at 10 µM; carbachol calcium flux Fluo4; hits give low values;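 active means B-score of the integrated calcium signal more than 4 SD below the library mean, with starting fluorescence not abnormally high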;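 further: negative B-score means reduced calcium response which marks RGS4 activation or potentiation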
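Assay system: Inducible-RGS4 HEK293 cells carrying M3 receptor | Schedule: Compound preincubation 20 min at room temperature before agonist | Signal: Kinetic calcium fluorescence imaging with Fluo4-AM dye, 2 µM | Read-out basis: B score from integrated fluorescence ratio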
RGS4 block = RGS4 inhibitors, primary screen, cell-based, HEK293 M3R inducible RGS4, calcium flux; Regulator of G-protein signaling 4 (Homo sapiens), P49798; actives 0.45% (n = 310,000); B-score at 10 µM; Fluo-4 calcium flux; hits give high values; triggered by carbachol at its EC20; AID 463165, 2010;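 active means B-score, a plate-corrected calcium signal, over three deviations above library mean, with baseline fluorescence within five deviations of library mean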;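 further: RGS4 expression induced by doxycycline in cells with stable M3 receptor; B-score is computed from the integrated fluorescence ratio over baseline after carbachol; higher B-score means a larger calcium signal and so more RGS4 inhibition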
Target sequence (P49798 whole entry, looked up): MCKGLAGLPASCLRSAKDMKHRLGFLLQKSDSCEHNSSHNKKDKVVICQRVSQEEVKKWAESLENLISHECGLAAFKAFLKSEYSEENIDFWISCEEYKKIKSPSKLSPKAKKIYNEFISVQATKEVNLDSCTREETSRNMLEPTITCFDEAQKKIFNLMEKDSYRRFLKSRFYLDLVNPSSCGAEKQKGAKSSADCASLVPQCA
RGS4 act valid = reduced carbachol calcium response, RGS4-induced M3R cells, confirmation, RGS4 activator project, cell-based, HEK293 M3R/RGS4 inducible, calcium flux, duplicate; shares compounds with RGS4 pot; carbachol calcium flux Fluo4; inhibition, % at 10 µM; actives 89% (n = 1,100);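 active means inhibition above 3 SD of the buffer control wells, cut at about 41% in these data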;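 further: signal is the integrated peak-minus-minimum Fluo4 fluorescence over baseline ratio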
M3R Ca counter = RGS4 activator counter-screen hit in non-induced cells. shares compounds with RGS4 pot. HEK293 M3R non-induced RGS4, Fluo4 calcium flux; after carbachol challenge at its EC90. inhibition, % at 10 µM. actives 82% (n = 1,100). AID 602283;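 active means inhibition exceeding 3 SD of buffer-only control wells, cut at about 26% in these data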;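 further: percent drop in integrated peak-minus-baseline over baseline Fluo4 ratio after carbachol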
An asterisk follows results filed as active; i = inactive; · = not tested or not shown.

SMILES	MrgX1 ag	MrgX1 PAM	MrgX1 antag	RGS4 pot	RGS4 block	RGS4 act valid	M3R Ca counter
COC(=O)C1=C(C)OC(N)=C(C#N)C1c1cc2cccc(C)c2nc1Cl (configuration not stated)	i	i	i	i	i	·	·
CN1C(=O)/C(=C/c2ccc(OCc3ccccc3F)cc2)N(C)C1=S	i	i	i	i	i	·	·
O=C(c1ccco1)N1CCN(c2ncnc3scc(-c4ccc(F)cc4)c23)CC1	i	i	i	i	i	·	·
Cc1ccc(NC(=O)CCN2C(=O)c3ccccc3C2=O)cc1	i	i	i	i	i	·	·
Nc1ccc2c3c(cccc13)C(=O)N(c1ccccc1)C2=O	·	·	·	i	i	·	·
CCOC(=O)C1=C(C)NC(=O)NC1c1ccc(-c2ccc(Cl)cc2)o1 (configuration not stated)	i	i	i	i	i	·	·
CC1CCCCN1C(=O)c1cc2nc(-c3ccccc3)cc(-c3ccccc3)n2n1 (configuration not stated)	i	i	i	-7.89*	i	73.5*	0.0
CCN(CC)C1CCN(C(=O)c2cc(COc3cccc4cccnc34)on2)C1 (configuration not stated)	·	·	·	-9.15*	i	89.5*	75.3*
COc1ccc2[nH]c(CN3CCN(CC=C(C)C)C(CCO)C3)c(C)c2c1 (configuration not stated)	i	i	i	i	i	·	·
CCC(CC)C(=O)Nc1cccc(C(=O)N2CCOCC2)c1	i	i	i	-10.2*	i	0.0	0.0
CC(C)(O)C#Cc1ccc(CN2CCN(C3CCCCC3)C(CCO)C2)s1 (configuration not stated)	i	i	i	-7.79*	i	64.5*	26.3*
CCOC(=O)C(=CNc1ccc(NC2=NCC(C)(C)S2)cc1)C(=O)OCC	i	i	i	-11.1*	i	79.0*	83.8*
COc1cc(C=C(c2nc3ccccc3s2)c2nc3ccccc3s2)ccc1O	i	i	i	i	i	·	·
CC1(C)CC(=O)C2=C(C1)N(c1ccc(Cl)cc1)C(=O)C2(O)C(F)(F)F (configuration not stated)	i	i	i	-14.3*	i	79.0*	26.8*
COc1cc(-c2cc(-c3ccc(N)cc3)[nH]c(=O)c2C#N)cc(OC)c1OC	i	i	i	-7.97*	i	0.0	0.0
COc1ccc(NC(=O)CS(=O)c2cccc(Cl)c2)cc1 (configuration not stated)	i	i	i	i	i	·	·
C/C(=N\NC(=O)c1ccc(CN2CCc3ccccc3C2)cc1)c1ccccc1O	i	i	-5.02*	-13.7*	i	94.0*	96.3*
Cc1ccc(C(=O)c2cnc3ccccc3c2-c2ccccc2)cc1	i	i	i	-8.33*	i	77.5*	57.8*
COc1ccc(C=O)cc1CSc1ncccc1C(=O)O	i	i	i	i	i	·	·
COc1ccc(CNC(=O)CN2C(=O)C3C4C=CC(C4)C3C2=O)cc1 (configuration not stated)	i	i	i	i	i	·	·
O=C(OCC(=O)N1CCCc2ccccc21)c1ccc(S(=O)(=O)C(F)F)cc1	i	i	i	i	i	·	·
COc1ccc(-n2c(SC(C)C(=O)Nc3ccc(NC(C)=O)cc3)nc3ccccc3c2=O)cc1OC (configuration not stated)	i	i	i	i	i	·	·
COc1cc2nc(Nc3ccc(C)c(C)c3)nc(N)c2cc1OC	i	i	i	-10.2*	i	61.0*	0.0
Cc1ccc(-n2c(SCC(=O)Nc3ccc(N4CCOCC4)cc3)nc3ccccc3c2=O)cc1	i	i	i	i	i	·	·
